Laboratory results from ChEMBL document CHEMBL1687940, “Quinazoline sulfonamides as dual binders of the proteins B-cell lymphoma 2 and B-cell lymphoma extra long with potent proapoptotic cell-based activity” (J Med Chem, 2011).
Calls of active or inactive are those of the source. The calls are words filed in the database; no cut-off is given here.

What was measured:
Bcl-2-like protein 1 [1] = biological target: T1, Bcl-2-like protein 1 (Homo sapiens, UniProt Q07817); assay: Displacement of biotinylated Bim-BH3 from GST-tagged Bcl-Xl by AlphaScreen competitive assay
T1 sequence (Q07817 whole entry): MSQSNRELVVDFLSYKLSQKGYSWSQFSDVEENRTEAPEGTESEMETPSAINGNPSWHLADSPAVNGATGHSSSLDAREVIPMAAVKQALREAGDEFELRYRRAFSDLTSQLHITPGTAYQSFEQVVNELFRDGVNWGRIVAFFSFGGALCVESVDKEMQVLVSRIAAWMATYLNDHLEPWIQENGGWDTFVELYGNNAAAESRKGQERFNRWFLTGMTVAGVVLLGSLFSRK
How it was run: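 Titration into a mix of GST-tagged Bcl-xL ΔC25 (0.6 nM final) and biotinylated Bim BH3-26 peptide (5.0 nM final), with anti-GST acceptor and streptavidin donor beads (15 μg/mL each). Protein–acceptor and peptide–donor pairs were preincubated 30 min, then added in turn, 4 h at room temperature. DMSO 1.0% final.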

[2] = biological target: Apoptosis regulator Bcl-2 (Homo sapiens, UniProt P10415); assay: Displacement of wild type mBimBH3 from human Bcl-2 by solution competition assay
Apoptosis regulator Bcl-2, sequence (P10415 whole entry): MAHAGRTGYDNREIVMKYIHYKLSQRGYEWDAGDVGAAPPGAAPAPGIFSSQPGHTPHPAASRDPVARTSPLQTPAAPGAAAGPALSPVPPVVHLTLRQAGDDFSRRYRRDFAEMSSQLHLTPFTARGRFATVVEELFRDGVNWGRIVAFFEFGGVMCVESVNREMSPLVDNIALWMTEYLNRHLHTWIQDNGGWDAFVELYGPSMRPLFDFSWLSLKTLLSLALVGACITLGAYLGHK

Bcl-2-like protein 2 = biological target: T2, Bcl-2-like protein 2 (Homo sapiens, UniProt Q92843); assay: Displacement of wild type mBimBH3 from human Bcl-w by solution competition assay
T2 sequence (Q92843 whole entry): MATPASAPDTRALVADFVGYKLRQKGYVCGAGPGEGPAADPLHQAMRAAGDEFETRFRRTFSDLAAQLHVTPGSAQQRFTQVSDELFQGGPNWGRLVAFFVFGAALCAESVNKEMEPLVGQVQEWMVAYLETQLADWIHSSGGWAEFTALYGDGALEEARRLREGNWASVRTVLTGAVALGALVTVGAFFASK

MEF [3] = assay: Cytotoxicity against mouse MEF cells expressing mcl-1 fl/fl after 24 hrs by Cell titer glo assay in presence of 1% serum; format: functional, cell-based
How it was run: (§1)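 Wild-type (mcl-1 fl/fl) or Mcl-1-deficient mouse embryonic fibroblasts kept in high-glucose DME with asparagine, 2-mercaptoethanol and 10% FCS. Exposed to compound 24 h in medium with 1% or 10% FCS. […] Means ± SEM of three independent experiments.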

MEF [4] = assay: Cytotoxicity against mouse mcl-1 deficient MEF cells after 24 hrs by Cell titer glo assay in presence of 1% serum; format: functional, cell-based; how it was run: as §1
MEF [5] = assay: Cytotoxicity against mouse MEF cells expressing mcl-1 fl/fl after 24 hrs by Cell titer glo assay in presence of 10% serum; format: functional, cell-based; how it was run: as §1
MEF [6] = assay: Cytotoxicity against mouse mcl-1 deficient MEF cells after 24 hrs by Cell titer glo assay in presence of 10% serum; format: functional, cell-based; how it was run: as §1
[7] = Cytotoxicity against human NCI-H146 after 48 hrs by MTS assay in presence of 10% human serum; format: functional; conditions: NCI-H146, 48 h
How it was run: (§2)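 Treated 48 h in medium with 10% human serum. Each concentration run in duplicate, at least three separate times. Viability read by MTS proliferation assay.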

NCI-H889 = assay: Cytotoxicity against human NCI-H889 after 48 hrs by MTS assay in presence of 10% human serum; format: functional, cell-based; conditions: NCI-H889, 48 h; how it was run: as §2
NCI-H1963 = assay: Cytotoxicity against human NCI-H1963 after 48 hrs by MTS assay in presence of 10% human serum; format: functional, cell-based; conditions: NCI-H1963, 48 h; how it was run: as §2
[8] = biological target: Induced myeloid leukemia cell differentiation protein Mcl-1 (Homo sapiens, UniProt Q07820); assay: Displacement of wild type mBimBH3 from Mcl-1 by solution competition assay
Induced myeloid leukemia cell differentiation protein Mcl-1, sequence (Q07820 whole entry): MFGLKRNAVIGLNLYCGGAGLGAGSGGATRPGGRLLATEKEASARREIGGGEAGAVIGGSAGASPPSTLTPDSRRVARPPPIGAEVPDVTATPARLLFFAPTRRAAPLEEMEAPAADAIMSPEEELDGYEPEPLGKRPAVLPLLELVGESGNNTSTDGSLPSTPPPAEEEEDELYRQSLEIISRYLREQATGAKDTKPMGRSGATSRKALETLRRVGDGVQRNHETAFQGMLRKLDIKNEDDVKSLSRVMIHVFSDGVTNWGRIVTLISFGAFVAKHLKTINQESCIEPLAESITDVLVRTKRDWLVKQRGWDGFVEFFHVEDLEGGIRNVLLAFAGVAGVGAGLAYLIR

Bcl-2-like protein 1 [9] = biological target: T1, Bcl-2-like protein 1; assay: Binding affinity to Bcl-Xl assessed as association rate constant by surface plasmon resonance assay
How it was run: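 Biacore SPR direct binding. Anti-GST antibody amine-coupled to CM5 chip (~10000 RU); GST-Bcl-xL captured (~1200 RU), fresh protein each cycle. Compound series injected at 90 μL/min, 25 °C; association 95 s, dissociation 240 s. Phosphate/NaCl/EDTA/Tween buffer with 5% DMSO, pH 7.4. Double referencing and DMSO solvent correction; fit to one-to-one model with mass transport for k_a, k_d.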

MEF [10] = assay: Cytotoxicity against mouse mcl-1 deficient MEF cells after 24 hrs by Cell titer glo assay in presence of 10% fetal bovine serum; format: functional, cell-based; how it was run: as §1
MEF [11] = assay: Cytotoxicity against mouse MEF cells expressing mcl-1 fl/fl at 10 uM after 24 hrs by Cell titer glo assay in presence of 10% fetal bovine serum; format: functional, cell-based
MEF [12] = assay: Cytotoxicity against mouse MEF cells expressing mcl-1 fl/fl after 24 hrs by Cell titer glo assay in presence of 10% fetal bovine serum; format: functional, cell-based; how it was run: as §1

Compound	IC50 (Bcl-2-like protein 1 [1])	IC50 [2]	IC50 (Bcl-2-like protein 2)	EC50 (MEF [3])	EC50 (MEF [4])	EC50 (MEF [5])	EC50 (MEF [6])	EC50 [7]	EC50 (NCI-H889)	EC50 (NCI-H1963)	IC50 [8]	Ka (Bcl-2-like protein 1 [9])	EC50 (MEF [10])	Activity (MEF [11])	EC50 (MEF [12])
O=C(NS(=O)(=O)c1ccc(NCCSc2ccccc2)c([N+](=O)[O-])c1)c1ccc(-c2ccc(F)cc2)cc1	1500 nM														
O=[N+]([O-])c1cc(S(=O)(=O)Nc2ncnc3cc(N4CCN(Cc5ccccc5-c5ccc(Cl)cc5)CC4)ccc23)ccc1N[C@H](CCN1CCOCC1)CSc1ccccc1		21 nM	> 1000 nM	> 10000 nM	24.8 nM	> 10000 nM	190 nM	3700 nM	1300 nM	1400 nM	> 1000 nM				
CN(C)CC[C@H](CSc1ccccc1)Nc1ccc(S(=O)(=O)Nc2ncnc3cc(N4CCN(Cc5ccccc5-c5ccc(Cl)cc5)CC4)ccc23)cc1S(=O)(=O)C(F)(F)F		13 nM	245 nM								> 1000 nM				
CN(C)CC[C@H](CSc1ccccc1)Nc1ccc(S(=O)(=O)Nc2ncnc3cc(N4CCN(CC5=C(c6ccc(Cl)cc6)CCC(C)(C)C5)CC4)ccc23)cc1S(=O)(=O)C(F)(F)F		5 nM	275 nM	2650 nM	11.6 nM	5460 nM	37.2 nM				> 1000 nM				
CC1(C)CCC(c2ccc(Cl)cc2)=C(CN2CCN(c3ccc4c(NS(=O)(=O)c5ccc(N[C@H](CCN6CCOCC6)CSc6ccccc6)c(S(=O)(=O)C(F)(F)F)c5)ncnc4c3)CC2)C1		84 nM	> 1000 nM	> 10000 nM	37.2 nM	> 10000 nM	328 nM				> 1000 nM				
CN(C)CC[C@H](CSc1ccccc1)Nc1ccc(S(=O)(=O)NC(=O)c2ccc(N3CCN(Cc4ccccc4-c4ccc(Cl)cc4)CC3)cc2)cc1[N+](=O)[O-] [ABT 737]				> 10000 nM	2.03 nM	> 10000 nM	51 nM					7.9 ×10⁵ /M/s	51 nM	inactive	
O=S(=O)(Nc1ncnc2cc(N3CCN(Cc4ccccc4-c4ccc(Cl)cc4)CC3)ccc12)c1ccc(N[C@H](CCN2CCOCC2)CSc2ccccc2)c(S(=O)(=O)C(F)(F)F)c1		81 nM	> 1000 nM	> 10000 nM	22.4 nM	> 10000 nM	149 nM	630 nM	820 nM	400 nM	> 1000 nM				
CN(C)CC[C@H](CSc1ccccc1)Nc1ccc(S(=O)(=O)Nc2ncnc3cc(N4CCN(Cc5ccccc5-c5ccc(Cl)cc5)CC4)ccc23)cc1[N+](=O)[O-]		8.7 nM	440 nM	1680 nM	40 nM	5820 nM	110 nM	610 nM	210 nM	170 nM	> 1000 nM	1.9 ×10⁵ /M/s	110 nM		5800 nM
CC1(C)CCC(c2ccc(Cl)cc2)=C(CN2CCN(c3ccc4c(NS(=O)(=O)c5ccc(N[C@H](CCN6CCOCC6)CSc6ccccc6)c([N+](=O)[O-])c5)ncnc4c3)CC2)C1		21 nM	> 1000 nM	> 10000 nM	38 nM	> 10000 nM	222 nM				> 1000 nM				
CC1(C)CCC(c2ccc(Cl)cc2)=C(CN2CCN(c3ccc(C(=O)NS(=O)(=O)c4ccc(N[C@H](CCN5CCOCC5)CSc5ccccc5)c(S(=O)(=O)C(F)(F)F)c4)cc3)CC2)C1 [NAVITOCLAX]								80 nM	120 nM	51 nM					
CN(C)CC[C@H](CSc1ccccc1)Nc1ccc(S(=O)(=O)Nc2ncnc3cc(N4CCN(CC5=C(c6ccc(Cl)cc6)CCC(C)(C)C5)CC4)ccc23)cc1[N+](=O)[O-]		12 nM	540 nM	1610 nM	16 nM	4300 nM	61 nM				> 1000 nM				
